Results on eight molecules are retold here after ChEMBL document CHEMBL3045252, “Stereoselective syntheses of all stereoisomers of lariciresinol and their plant growth inhibitory activities” (J Agric Food Chem, 2011).

For data set [1], the system named is Lactuca sativa. Briefly: Plant growth regulatory activity in lettuce Lactuca sativa (lettuce) assessed as inhibition of root growth at 1 mM at 20 degC measured after 3 days. The conditions noted are these: 72 h, read-out: GI. It counts as functional. A digest of the protocol: (§1)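 Paper was treated with acetone solution and dried, then 3 mL water added to a final 1 × 10^-3 M. Sealed dishes kept dark at 20 °C. Root and shoot lengths expressed as growth relative to the negative control. Mean ± SEM. One-way ANOVA with Tukey post-test.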

Data set [2] concerns Lolium multiflorum. Briefly: Plant growth regulatory activity in Lolium multiflorum (Italian ryegrass ) assessed as inhibition of shoot length at 1x10'-3 M at 20 degC measured after 5 days. It counts as functional. The conditions noted are these: 120 h, read-out: GI. Put shortly: (§2)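 Paper was pre-wetted with 500 μL acetone solution (6.0 × 10^-3 to 6.0 × 10^-8 M) and dried, then 3 mL water added to a final 1.0 × 10^-3 to 1.0 × 10^-8 M. Sealed dishes kept dark at 20 °C. Root and shoot lengths read against a negative control. Mean ± SEM; three experiments below 10^-3 M. One-way ANOVA with Tukey post-test.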

Data set [3] has as its system Lactuca sativa. The experiment in a line: Plant growth regulatory activity in lettuce Lactuca sativa (lettuce) assessed as inhibition of shoot length at 1 mM at 20 degC measured after 3 days. The conditions noted are these: 72 h, read-out: GI. The format is functional. Put shortly: as §1
In data set [4] the test system is Lolium multiflorum. The experiment in a line: Plant growth regulatory activity in Lolium multiflorum (Italian ryegrass) assessed as inhibition of root growth at 1x10'-3 M at 20 degC measured after 5 days. The conditions noted are these: 120 h, read-out: GI. It counts as functional. A digest of the protocol:
as §2

Data set [5] deals with Lolium multiflorum. Briefly: Inhibition of germination in Lolium multiflorum (Italian ryegrass) seed assessed as growth rate of germinated grass root. It counts as functional.
In data set [6] the test system is Lolium multiflorum. The experiment in a line: Plant growth regulatory activity in Lolium multiflorum (Italian ryegrass) assessed as stimulation of root growth up to 10'--4 to 10^-7 M at 20 degC measured after 5 days. The format is functional. Put shortly: as §2
For data set [7], the system named is Lolium multiflorum. The experiment in a line: Inhibition of seed germination in Lolium multiflorum (Italian ryegrass) seed assessed as seed germination rate (reference value: 90.3 +/- 1.40%). It counts as functional.
The subject of data set [8] is Lolium multiflorum. Briefly: Toxicity in italian ryegrass Lolium multiflorum (Italian ryegrass) assessed as adverse effect up to 10^-7 M. The conditions noted are these: in vivo. It counts as organism-based.
For data set [9], the system named is Lolium multiflorum. The experiment in a line: Plant growth regulatory activity in Lolium multiflorum (Italian ryegrass) assessed as inhibition of shoot length at 1 mM at 20 degC measured after 5 days. The conditions noted are these: 120 h, read-out: GI. It counts as functional. Put shortly: as §2

For `COc1cc(C[C@@H]2CO[C@H](c3ccc(O)c(OC)c3)[C@@H]2CO)ccc1O`, the inhibition of growth at 1000 µM with Lactuca sativa [1] is -20.7%; in the data set on Lolium multiflorum [2], under 23%; in the data set on Lactuca sativa [3] it was -1.6%; in the data set on Lolium multiflorum [4] it was -30%.

For the molecule `COc1cc(C[C@H]2CO[C@H](c3ccc(O)c(OC)c3)[C@@H]2CO)ccc1O`, the inhibition of growth at 1000 µM in the data set with Lactuca sativa [1] is -20.7%; with Lactuca sativa [3], -1.6%; in the data set with Lolium multiflorum [4], -48.2%. In addition, the results for the “inhibition (INH)” value in the data set with Lolium multiflorum [5] and in the data set on Lolium multiflorum [7] were -35.4% and 72.5%, respectively. The Activity with Lolium multiflorum [6] was found to be 20%.

With `COc1cc(C[C@@H]2CO[C@@H](c3ccc(O)c(OC)c3)[C@H]2CO)ccc1O`, in the data set on Lactuca sativa [3], the inhibition of growth at 1000 µM was -32.3%.

For `COc1cc(C[C@H]2CO[C@@H](c3ccc(O)c(OC)c3)[C@@H]2CO)ccc1O`, the inhibition of growth at 1000 µM in the data set with Lactuca sativa [1] is -20.7%; in the data set with Lactuca sativa [3] it was -1.6%. Also, in the data set with Lolium multiflorum [8], the Activity result is on record as “Non-toxic”.

Consider `COc1cc(C[C@@H]2CO[C@H](c3ccc(O)c(OC)c3)[C@H]2CO)ccc1O`, for which the inhibition of growth at 1000 µM is -20.7% in the data set on Lactuca sativa [1] and -1.6% in the data set with Lactuca sativa [3]. In addition, the Activity result in the data set with Lolium multiflorum [8] is on record as “Non-toxic”.

`COc1cc(C[C@H]2CO[C@@H](c3ccc(O)c(OC)c3)[C@H]2CO)ccc1O`: the inhibition of growth at 1000 µM was -20.7% in the data set with Lactuca sativa [1], under 23% with Lolium multiflorum [2], -1.6% in the data set with Lactuca sativa [3] and -30% with Lolium multiflorum [4].

For the molecule `COc1cc(C[C@@H]2CO[C@@H](c3ccc(O)c(OC)c3)[C@@H]2CO)ccc1O` [(-)-Lariciresinol], the inhibition of growth at 1000 µM in the data set with Lactuca sativa [1] was -8.2%; with Lolium multiflorum [9], -17.1%; in the data set with Lactuca sativa [3], -13.3%; with Lolium multiflorum [4] it was -44.3%. Also, the “inhibition (INH)” value was -57.2% in the data set with Lolium multiflorum [5] and 80% in the data set on Lolium multiflorum [7].

Consider `COc1cc(C[C@H]2CO[C@H](c3ccc(O)c(OC)c3)[C@H]2CO)ccc1O` [LARICIRESINOL], for which the inhibition of growth at 1000 µM in the data set with Lactuca sativa [1] was -14.4%; in the data set with Lactuca sativa [3] it was -22%; in the data set on Lolium multiflorum [4], -29.3%. In addition, the figures for the “inhibition (INH)” value in the data set with Lolium multiflorum [5] and in the data set on Lolium multiflorum [7] were -40.7% and 72.5%, respectively.
